Reference: publication PMC2697266 (Nature, 2009)

Tests used:
[1] = tested on: JARID1APHD1 (the first PHD finger of JARID1A); assay: Biotinylated histone peptide pull-down, JARID1APHD1; format: binding, human; details: 50mM Tris pH 7.5, 150mM NaCl; qualitative
Method in brief: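 Biotinylated histone peptides were bound to recombinant PHD protein and captured on avidin beads. Beads were washed extensively in 50mM Tris pH 7.5, 150mM NaCl (250mM for stringent washes), 0.05% NP-40, 0.3mg/ml BSA and 1mM DTT; bound protein was then assessed.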

[2] = 15N NMR relaxation, rotational correlation time; format: physicochemical; details: 15N R2/R1 ratios, pH 7.0, 25°C; estimated
Method in brief: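 0.2-0.5 mM uniformly 15N-labeled JARID1A PHD3 (bacterial His6-SUMO fusion, cleaved, purified by Ni-NTA and gel filtration), free or with unlabeled H3 1-9 K4me3 peptide. R1 and R2 measured with standard pulse sequences at 25°C, 800 MHz with cryoprobe; correlation time estimated from R2/R1 ratios.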

Substance | interaction with JARID1APHD1 in peptide pull-down [1] | rotational correlation time [2] [ns]
H3K4me0: unmodified H3K4 histone peptide | interacted | 
JARID1APHD3: C-terminal PHD finger of JARID1A (amino acids 1601-1660) (EESDDENAVCAAQNCQRPCKDKVDWVQCDGGCDEWFHQVCVGVSPEMAENEDYICINCAK; left off: GST, end not stated, kept) |  | 3.5
